# Measurements as given in ChEMBL document CHEMBL4396890, “Synthesis, Biological Evaluation, Structure-Activity Relationship, and Mechanism of Action Studies of Quinoline-Metronidazole Derivatives Against Experimental Visceral Leishmaniasis” (J Med Chem, 2019).
# Active and inactive are the calls of the source. The calls are words filed in the database; no cut-off is given here.
# Tests used:
# [1] = Cytotoxicity against mouse J774 cells assessed as cell viability up to 50 uM measured after 48 hrs by MTT assay relative to control; type: cell-based; settings: read-out: Activity
# Procedure, shortened: (§1)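 Vero cells and J774 macrophages were exposed to 12.5−400 μM compound for 48 h. Viability was read by MTT. CC50 was derived from the curve. Mean ± SD, n = 3 experiments in replicate.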
# Leishmania donovani [2] = experiment: Antileishmanial activity against Leishmania donovani MHOM/IN/80/Dd8 amastigotes harboring luciferase reporter gene infected in mouse J774 cells at 100 uM after 48 hrs by Steady-Glo luminescence assay; type: functional, organism-based
# Procedure, shortened: (§2)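 Infection of J774 macrophages with L. donovani Dd8 promastigotes at a 1:8 cell:parasite ratio. Compounds were diluted 2-fold in RPMI over 3.125–100 μM final and applied for 48 h. Amastigote inhibition was read by luciferase (RLU) or by Giemsa count of amastigotes per 100 macrophages. IC50 was from dose–response; n = 3 independent experiments done in replicate.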
# Leishmania donovani [3] = experiment: Antileishmanial activity against Leishmania donovani MHOM/IN/80/Dd8 promastigotes infected in ip dosed BALB/c mouse assessed as reduction in parasite load in liver administered once daily for 5 days measured 7 days post dose by giemsa staining-based assay; type: functional, organism-based
# Procedure, shortened: (§3)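 Hamster-passaged strain was transformed to promastigotes. Stationary-phase cells (2 × 10^7 in 0.2 mL PBS) were injected into the tail vein of BALB/c mice. From day 15 post-infection, mice received compound ip in 8% DMSO in PBS for 5 consecutive days, 5 mice per group. Mice were killed day 7 post-treatment. Liver and spleen burden was read from Giemsa-stained stamp smears as LDU.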
# [4] = Half life in rat liver microsomes at 10 ug/ml preincubated for 5 mins followed by NADPH addition measured after 60 mins by UPLC analysis; type: ADME, Microsome
# Procedure, shortened: (§4)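 Compound was incubated with rat liver microsomes, sampling % remaining up to 60 min. In vitro half-life and related parameters came from a plot of ln(% remaining) versus incubation time.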
# Leishmania donovani [5] = experiment: Antileishmanial activity against Leishmania donovani MHOM/IN/80/Dd8 amastigotes harboring luciferase reporter gene infected in mouse J774 cells at 50 uM after 48 hrs by Steady-Glo luminescence assay relative to control; type: functional; settings: MHOM/IN/80/Dd8, J774, 48 h; procedure, shortened: as §2
# Leishmania donovani [6] = experiment: Antileishmanial activity against Leishmania donovani MHOM/IN/80/Dd8 promastigotes harboring luciferase reporter gene at 50 uM after 48 hrs by Steady-Glo luminescence assay relative to control; type: functional; settings: MHOM/IN/80/Dd8, 48 h
# Procedure, shortened: (§5)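 Luciferase-expressing L. donovani Dd8 promastigotes were grown at 24 °C in M199 with 10% heat-inactivated FBS and G418 20 μg/mL. They were treated at varied concentrations for 24 and 48 h, and inhibition was read as relative luminescence units versus untreated control. IC50 was from dose–response; screening values are mean ± SD of at least three experiments in duplicate.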
# [7] = Stability of the compound in simulated intestinal fluid assessed as parent compound remaining measured after 2 hrs by UPLC analysis; type: ADME; settings: read-out: Stability
# Procedure, shortened: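 Compound incubated 2 h in simulated gastric fluid (pH 1.2) […] or in simulated intestinal fluid (pH 6.5) […]; the percentage of intact compound remaining was reported.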
# [8] = Stability in rat plasma assessed as parent compound remaining at 10 ug/ml measured after 2 hrs by UPLC analysis; type: ADME, cell-free; settings: read-out: Stability
# Leishmania donovani [9] = experiment: Antileishmanial activity against Leishmania donovani MHOM/IN/80/Dd8 promastigotes harboring luciferase reporter gene after 48 hrs by Steady-Glo luminescence assay relative to control; type: functional; procedure, shortened: as §5
# Leishmania donovani [10] = experiment: Antileishmanial activity against Leishmania donovani MHOM/IN/80/Dd8 promastigotes infected in BALB/c mouse assessed as reduction in parasite load in spleen at 50 mg/kg, ip administered once daily for 5 days measured 7 days post dose by giemsa staining-based assay relative to control; type: functional; parameters: scale not given: the % may be the effect or the level left; procedure, shortened: as §3
# Leishmania donovani [11] = experiment: Antileishmanial activity against Leishmania donovani MHOM/IN/80/Dd8 promastigotes harboring luciferase reporter gene at 25 uM after 48 hrs by Steady-Glo luminescence assay relative to control; type: functional; settings: MHOM/IN/80/Dd8, 48 h; procedure, shortened: as §5
# Leishmania donovani [12] = experiment: Antileishmanial activity against Leishmania donovani MHOM/IN/80/Dd8 amastigotes harboring luciferase reporter gene infected in mouse J774 cells at 25 uM after 48 hrs by Steady-Glo luminescence assay relative to control; type: functional; settings: MHOM/IN/80/Dd8, J774, 48 h; procedure, shortened: as §2
# Leishmania donovani [13] = experiment: Antileishmanial activity against Leishmania donovani MHOM/IN/80/Dd8 promastigotes infected in ip dosed BALB/c mouse assessed as reduction in parasite load in spleen administered once daily for 5 days measured 7 days post dose by giemsa staining-based assay; type: functional, organism-based; procedure, shortened: as §3
# Leishmania donovani [14] = experiment: Antileishmanial activity against Leishmania donovani MHOM/IN/80/Dd8 promastigotes infected in BALB/c mouse assessed as reduction in parasite load in spleen at 200 mg/kg, ip administered once daily for 5 days measured 7 days post dose by giemsa staining-based assay relative to control; type: functional; parameters: scale not given: the % may be the effect or the level left; procedure, shortened: as §3
# Leishmania donovani [15] = experiment: Antileishmanial activity against Leishmania donovani MHOM/IN/80/Dd8 promastigotes harboring luciferase reporter gene by MTT assay; type: functional, organism-based; settings: TDE = time-dependent effect
# Procedure, shortened: (§6)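 Luciferase-expressing L. donovani Dd8 promastigotes were grown at 24 °C in M199 with 10% heat-inactivated FBS and G418 20 μg/mL. They were exposed to a range of concentrations for 48 h, and viability was read by MTT absorbance as percent of untreated control. IC50 was from dose–response; n = 3 independent experiments done in replicate.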
# Leishmania donovani [16] = experiment: Antileishmanial activity against Leishmania donovani MHOM/IN/80/Dd8 amastigotes harboring luciferase reporter gene infected in mouse J774 cells after 48 hrs by Giemsa staining-based microscopic assay; type: functional, organism-based; settings: for IC50: MHOM/IN/80/Dd8, J774, 48 h; procedure, shortened: as §2
# Leishmania donovani [17] = experiment: Antileishmanial activity against Leishmania donovani MHOM/IN/80/Dd8 promastigotes harboring luciferase reporter gene after 48 hrs by Steady-Glo luminescence assay; type: functional, organism-based; settings: for IC50: MHOM/IN/80/Dd8, 48 h; procedure, shortened: as §5
# Leishmania donovani [18] = experiment: Antileishmanial activity against Leishmania donovani MHOM/IN/80/Dd8 promastigotes harboring luciferase reporter gene at 100 uM after 48 hrs by MTT assay; type: functional, organism-based; procedure, shortened: as §6
# Leishmania donovani [19] = experiment: Antileishmanial activity against Leishmania donovani MHOM/IN/80/Dd8 promastigotes harboring luciferase reporter gene at 100 uM after 48 hrs by Steady-Glo luminescence assay; type: functional, organism-based; procedure, shortened: as §5
# Leishmania donovani [20] = experiment: Antileishmanial activity against Leishmania donovani MHOM/IN/80/Dd8 amastigotes harboring luciferase reporter gene infected in mouse J774 cells by Giemsa staining-based microscopic assay; type: functional, organism-based; settings: TDE = time-dependent effect; procedure, shortened: as §2
# Leishmania donovani [21] = experiment: Antileishmanial activity against Leishmania donovani MHOM/IN/80/Dd8 amastigotes harboring luciferase reporter gene infected in mouse J774 cells at 50 uM after 48 hrs by Giemsa staining-based microscopic assay relative to control; type: functional; settings: MHOM/IN/80/Dd8, J774, 48 h; procedure, shortened: as §2
# [22] = Cytotoxicity against African green monkey Vero cells assessed as cell viability up to 100 uM measured after 48 hrs by MTT assay relative to control; type: cell-based; settings: chlorocebus sabaeus, read-out: Activity; procedure, shortened: as §1
# [23] = Intrinsic clearance in rat liver microsomes at 10 ug/ml preincubated for 5 mins followed by NADPH addition measured after 60 mins by UPLC analysis; type: ADME, Microsome; settings: read-out: CLH; procedure, shortened: as §4
# [24] = Stability in rat liver microsomes assessed as parent compound remaining at 10 ug/ml preincubated for 5 mins followed by NADPH addition measured after 60 mins by UPLC analysis; type: ADME, Microsome; settings: read-out: Stability
# Procedure, shortened: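 Compound incubated with rat liver microsomes and the percentage remaining was followed over time up to 60 min. In vitro half-life and related parameters were derived from a plot of the natural log of percent remaining against incubation time.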
SMILES,viability at 48 h [1],inhibition (Leishmania donovani [2]),Activity (Leishmania donovani [3]),half-life at 10 ug/ml [4],inhibition at 50 µM (Leishmania donovani [5]),inhibition at 50 µM (Leishmania donovani [6]),remaining at 2 h [7],"remaining at 2 h, 10 ug/ml [8]",Imax (Leishmania donovani [9]),Activity (Leishmania donovani [10]),inhibition at 25 µM (Leishmania donovani [11]),inhibition at 25 µM (Leishmania donovani [12]),Activity (Leishmania donovani [13]),Activity (Leishmania donovani [14]),inhibition (Leishmania donovani [15]),inhibition (Leishmania donovani [16]),IC50 (Leishmania donovani [16]),inhibition (Leishmania donovani [17]),IC50 (Leishmania donovani [17]),inhibition (Leishmania donovani [18]),also measured
Cc1cc(-c2cccc(OCCn3c([N+](=O)[O-])cnc3C)c2)nc2ccccc12,> 92%,Active,Dose-dependent effect,131 min,93.2 to 96%,94.7%,11.4%,68.2%,>93%,>50%,77.8%,75.2%,Dose-dependent effect,54.14%,Tde,Dose-dependent effect,9.09 µM,Dose-dependent effect,9.54 µM,Active,"inhibition (Leishmania donovani [19]): Active; inhibition (Leishmania donovani [20]): Tde; inhibition at 50 µM (Leishmania donovani [21]): > 93%; viability at 48 h [22]: > 86%; microsomal CLint at 10 ug/ml [23]: 10.7 µL/min/mg; remaining at 1 h, 10 ug/ml [24]: 72.8%"
Cc1cc(-c2ccc(OCCn3c([N+](=O)[O-])cnc3C)cc2)nc2ccccc12,> 92%,Active,Dose-dependent effect,150 min,93.8 to 96%,94.4%,43.6%,88.5%,>93%,>80.3%,85.8%,83.2%,Dose-dependent effect,82.2%,Tde,Dose-dependent effect,4.06 µM,Dose-dependent effect,5.42 µM,Active,"inhibition (Leishmania donovani [19]): Active; inhibition (Leishmania donovani [20]): Tde; inhibition at 50 µM (Leishmania donovani [21]): > 93%; viability at 48 h [22]: > 86%; microsomal CLint at 10 ug/ml [23]: 9.3 µL/min/mg; remaining at 1 h, 10 ug/ml [24]: 76%"
